Values after ≈ are worked out from the molar mass of the structure shown.
Experiments:
[1] = biological target: Histone-lysine N-methyltransferase EZH2 (Homo sapiens, UniProt Q15910); assay: Inhibition of EZH2 in human KARPAS422 cells assessed as reduction in H3K27me3 level after 72 hrs by ELISA
[2] = Passive permeability in MDCK cells at 2 uM after 90 mins by LC-MS/MS analysis; assay type: ADME, cell-based, Canis lupus familiaris; conditions: dog; for Papp at […], 2 µM: MDCK, read-out: permeability
Procedure, shortened: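 Low-efflux MDCK cells (MDCK-LE) on 96-well inserts, used on day 4. Monodirectional transport of 2 μM drug in transport buffer with 0.1% DMSO at 37 °C. Donor and receiver sampled at 0 and 90 min for LC−MS/MS. Donor pH 6.5 and 7.4, receiver pH 7.4.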

[3] = Thermodynamic solubility in water at 25 degC using crystalline form; assay type: physicochemical; conditions: read-out: Therm_solubility
[4] = (§1) Intrinsic clearance in human liver microsomes assessed per mg protein at 1 uM preincubated for 10 mins followed by NADPH addition measured after 45 mins by LC-MS/MS analysis; assay type: ADME, microsome; conditions: liver microsomes, read-out: CLH
Procedure, shortened: (§2)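 Test compound (1 μM) with pooled liver microsomes (0.8 mg/mL protein) in 100 mM potassium phosphate pH 7.4, 10 min preincubation, started with 2 mM NADPH, 45 min at 37 °C, in triplicate. Samples quenched with cold methanol containing buspirone internal standard, analysed by LC−MS/MS. CLint derived from t1/2 of parent loss (log-linear slope).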

[5] = test system: KARPAS-422; assay: Antiproliferative activity against human KARPAS422 cells after 72 hrs by resazurin assay; assay type: functional, cell-based
[6] = Kinetic solubility of the compound; assay type: physicochemical; conditions: for solubility kinetic: read-out: Kinetic_solubility
[7] = biological target: Histone-lysine N-methyltransferase EZH2 (Homo sapiens, UniProt Q15910, Y641N); assay: Inhibition of EZH2 Y641N mutant (unknown origin) using oligonucleosomes as substrate after 60 mins in presence of [3H]SAM by scintillation counting analysis
Sequence of Histone-lysine N-methyltransferase EZH2 (Homo sapiens, UniProt Q15910, Y641N) (Q15910 whole entry Y641N): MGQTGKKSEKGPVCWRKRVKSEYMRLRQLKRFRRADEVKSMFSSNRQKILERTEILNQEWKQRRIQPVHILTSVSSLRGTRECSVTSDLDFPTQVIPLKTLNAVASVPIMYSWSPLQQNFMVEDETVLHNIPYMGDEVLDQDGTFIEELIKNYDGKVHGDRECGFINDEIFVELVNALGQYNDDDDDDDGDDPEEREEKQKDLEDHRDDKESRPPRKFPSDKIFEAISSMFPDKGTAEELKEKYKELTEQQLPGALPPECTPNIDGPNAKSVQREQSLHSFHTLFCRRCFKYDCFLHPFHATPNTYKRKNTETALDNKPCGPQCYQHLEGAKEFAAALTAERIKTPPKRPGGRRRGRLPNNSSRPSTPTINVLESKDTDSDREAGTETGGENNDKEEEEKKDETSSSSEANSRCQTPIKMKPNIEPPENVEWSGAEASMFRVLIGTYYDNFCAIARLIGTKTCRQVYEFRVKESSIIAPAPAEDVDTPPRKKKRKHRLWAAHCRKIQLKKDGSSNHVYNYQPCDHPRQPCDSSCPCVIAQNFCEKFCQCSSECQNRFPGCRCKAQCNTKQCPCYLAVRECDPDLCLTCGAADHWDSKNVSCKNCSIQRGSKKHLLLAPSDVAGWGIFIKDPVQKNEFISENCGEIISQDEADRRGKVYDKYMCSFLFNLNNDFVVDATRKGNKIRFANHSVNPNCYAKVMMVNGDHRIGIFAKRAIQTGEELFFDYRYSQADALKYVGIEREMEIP

[8] = Lipophilicity, log D of the compound at pH 7.4; conditions: buffer
[9] = Clearance in human hepatocytes assessed per million cells; assay type: ADME, cell-based, Hepatocyte; conditions: read-out: CLH
[10] = test system: Liver; assay: as §1; assay type: ADME, microsome; conditions: microsomes, 0.75 h, 1 µM; procedure, shortened: as §2

Sequence of Histone-lysine N-methyltransferase EZH2 (Homo sapiens, UniProt Q15910) (Q15910 whole entry): as the sequence (Q15910 whole entry Y641N) above, with N641Y counted along it

Row | IC50 [1] [nM] | Papp at […], 2 µM [2] [×10⁻⁶ cm/s] | solubility thermodynamic [3] [µg/mL] | microsomal CLint at 1 µM [4] [µL/min/mg] | IC50 ([5]; Homo sapiens, KARPAS-422, 72 h) [nM] | solubility kinetic [6] [µM] | Ki [7] [nM] | logD ([8]; pH 7.4, logD) | hepatocyte CLint [9] [µL/min/1e6 cells] | permeability ([2]; mdck, […], 2 µM) [×10⁻⁶ cm/s] | microsomal CLint [10] [µL/min/mg] | IC50 ([5]; karpas-422) [nM] | Kinetic_solubility [6] [µM] | logD ([8]; pH 7.4) | Compound
1 | 129 | 12.4 | 34 (≈ 83.1 µM) | 15.8 | 186 | 131 (≈ 53.6 µg/mL) | 17 | 2.6 | – | – | – | – | – | – | Cc1cc(C)c(CN2CCc3c(Cl)cc([C@H](C)CO)c(Cl)c3C2=O)c(=O)[nH]1
2 | 17 | 15.7 | 2 (≈ 4.48 µM) | 107 to 169 | 23 | 93 to 95 (≈ 41.5 to 42.4 µg/mL) | 1.15 | – | 75 | – | – | – | – | – | Cc1cc(C)c(CN2CCc3c(Cl)cc(-c4c(C)noc4C)c(Cl)c3C2=O)c(=O)[nH]1
3 | 6080 | – | – | – | – | – | 460 | – | – | 7.7 | 45.7 | 5560 | 446 | 2.3 | CCOC(c1cc(Cl)c2c(c1Cl)C(=O)N(Cc1c(C)cc(C)[nH]c1=O)CC2)C1CS(=O)(=O)C1 (single isomer, unassigned)

Reference: ChEMBL document CHEMBL4024771, “Optimization of Orally Bioavailable Enhancer of Zeste Homolog 2 (EZH2) Inhibitors Using Ligand and Property-Based Design Strategies: Identification of Development Candidate …” (J Med Chem, 2018)
